Data from ChEMBL document CHEMBL5252669, “Semisynthetic blasticidin S ester derivatives show enhanced antibiotic activity” (RSC Med Chem, 2023).
≈ marks a conversion by molar mass, not a printed value. Calls of active or inactive are those of the source. No cut-off for these calls is given here.

What was measured:
[1] = Cytotoxicity against human MRC5 cells incubated for 24 hrs by MTS assay; format: toxicity, cell-based
Method in brief: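 MRC-5 lung fibroblasts seeded 5000 per well; medium replaced with compound 16–192 μg mL−1 or matching 1:1 methanol:water vehicle; 24 h, then MTS 3–4 h; absorbance 490 nm; viability relative to untreated cells, normalized to vehicle; CC50 from two independent assays in duplicate, mean ± SD.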

Staphylococcus aureus [2] = assay: Antibacterial activity against NorA deleted Staphylococcus aureus incubated for 16 hrs by broth microdilution method; format: functional, organism-based; conditions: for IC50: 16 h; for MIC: time 16 hrs
Method in brief: (§1)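 Cation-adjusted Mueller-Hinton broth microdilution. Overnight cultures from single colonies were diluted to OD600 0.004. Final compound range was 256–2 μg mL−1 in 1:1 methanol/water vehicle, with doxycycline and vehicle controls. Plates were incubated 16 h at 37 °C. OD600 was normalized to controls, and MIC was the lowest concentration inhibiting >90% growth. Two biological replicates in duplicate; reported as a range.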

Staphylococcus aureus [3] = assay: Antibacterial activity against wild type Staphylococcus aureus 8810 incubated for 16 hrs by broth microdilution method; format: functional, organism-based; conditions: for IC50: Staphylococcus aureus, 8810, 16 h; for MIC: Staphylococcus aureus, 8810, time 16 hrs; method in brief: as §1
Staphylococcus aureus [4] = assay: Antibacterial activity against methicillin resistant Staphylococcus aureus ATCC 43300 incubated for 16 hrs by broth microdilution method; format: functional, organism-based; conditions: for IC50: ATCC 43300, 16 h; for MIC: ATCC 43300, time 16 hrs; method in brief: as §1
Klebsiella pneumoniae = assay: Antibacterial activity against Klebsiella pneumoniae ATCC 29665 incubated for 16 hrs by broth microdilution method; format: functional, organism-based; conditions: for IC50: ATCC 29665, 16 h; for MIC: ATCC 29665, time 16 hrs
Pseudomonas aeruginosa = assay: Antibacterial activity against MexAB-OprM deleted Pseudomonas aeruginosa incubated for 16 hrs by broth microdilution method; format: functional, organism-based; conditions: for IC50: 16 h; for MIC: time 16 hrs
Acinetobacter baumannii [5] = assay: Antibacterial activity against Acinetobacter baumannii ATCC 17978 incubated for 16 hrs by broth microdilution method; format: functional, organism-based; conditions: for IC50: ATCC 17978, 16 h; for MIC: ATCC 17978, time 16 hrs
Candida albicans [6] = assay: Antifungal activity against Candida albicans incubated for 16 hrs by broth microdilution method; format: functional
Saccharomyces cerevisiae = assay: Antifungal activity against Saccharomyces cerevisiae incubated for 16 hrs by broth microdilution method; format: functional
[7] = Selectivity index, ratio of CC50 for human MRC5 cells to IC50 for NorA deleted Staphylococcus aureus; format: toxicity; conditions: read-out: Ratio CC50/IC50
[8] = Selectivity index, ratio of CC50 for human MRC5 cells to IC50 for Staphylococcus aureus; format: toxicity; conditions: read-out: Ratio CC50/IC50
[9] = Selectivity index, ratio of CC50 for human MRC5 cells to IC50 for methicillin resistant Staphylococcus aureus; format: toxicity; conditions: read-out: Ratio CC50/IC50
[10] = Selectivity index, ratio of CC50 for human MRC5 cells to IC50 for Enterococcus faecalis ATCC 29212; format: toxicity; conditions: read-out: Ratio CC50/IC50
[11] = Selectivity index, ratio of CC50 for human MRC5 cells to IC50 for vancomycin-resistant Enterococcus; format: toxicity; conditions: read-out: Ratio CC50/IC50
[12] = Selectivity index, ratio of CC50 for human MRC5 cells to IC50 for Klebsiella pneumoniae ATCC 29665; format: toxicity; conditions: read-out: Ratio CC50/IC50
[13] = Selectivity index, ratio of CC50 for human MRC5 cells to IC50 for MexAB-OprM deleted Pseudomonas aeruginosa; format: toxicity; conditions: read-out: Ratio CC50/IC50
[14] = Selectivity index, ratio of CC50 for human MRC5 cells to IC50 for Acinetobacter baumannii ATCC 17978; format: toxicity; conditions: read-out: Ratio CC50/IC50
Staphylococcus aureus [15] = assay: Potency index, ratio of blasticidin-S MIC to test compound MIC for Staphylococcus aureus; format: functional
Escherichia coli = assay: Potency index, ratio of blasticidin-S MIC to test compound MIC for Escherichia coli; format: functional
Acinetobacter baumannii [16] = assay: Potency index, ratio of blasticidin-S MIC to test compound MIC for Acinetobacter baumannii; format: functional
Enterococcus faecalis [17] = assay: Antibacterial activity against Enterococcus faecalis ATCC 29212 incubated for 20 hrs by broth microdilution method; conditions: ATCC 29212, 20 h
Enterococcus [18] = assay: Antibacterial activity against vancomycin-resistant Enterococcus incubated for 20 hrs by broth microdilution method
Candida albicans [19] = assay: Antifungal activity against Candida albicans assessed as zone of inhibition incubated for 18 hrs by spot on lawn assay; format: functional, organism-based
Method in brief: (§2)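 Overnight LB cultures diluted to OD600 0.01 in 0.7% LB top agar, overlaid on 1.5% LB agar; 5 mg mL−1 aqueous compound spotted at 35, 25, 10 and 5 μg with 1:1 water/methanol vehicle spot; 37 °C, 18 h; inhibition zone diameter measured by ruler.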

Enterococcus [20] = assay: Antibacterial activity against vancomycin-resistant Enterococcus assessed as zone of inhibition incubated for 18 hrs by spot on lawn assay; format: functional, organism-based
Method in brief: (§3)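 Spot-on-lawn assay. Plates of 1.5% agar in LB were overlaid with 0.7% LB agar seeded with overnight culture at 0.01 OD600. Aqueous 5 mg mL−1 solutions were spotted at 35, 25, 10 and 5 μg, with a 1:1 water/methanol vehicle spot. After 18 h at 37 °C, inhibition zone diameters were measured with a ruler.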

Enterococcus faecalis [21] = assay: Antibacterial activity against Enterococcus faecalis ATCC 29212 assessed as zone of inhibition incubated for 18 hrs by spot on lawn assay; format: functional, organism-based; method in brief: as §2
Staphylococcus aureus [22] = assay: Antibacterial activity against methicillin resistant Staphylococcus aureus assessed as zone of inhibition incubated for 18 hrs by spot on lawn assay; format: functional, organism-based; method in brief: as §3
Staphylococcus aureus [23] = assay: Antibacterial activity against NorA deleted Staphylococcus aureus assessed as zone of inhibition incubated for 18 hrs by spot on lawn assay; format: functional, organism-based; method in brief: as §2
Staphylococcus aureus [24] = assay: Antibacterial activity against Staphylococcus aureus assessed as zone of inhibition incubated for 18 hrs by spot on lawn assay; format: functional, organism-based; method in brief: as §2

Row | SMILES | CC50 at 24 h [1] | IC50 (Staphylococcus aureus [2]) | MIC (Staphylococcus aureus [2]) | IC50 (Staphylococcus aureus [3]) | MIC (Staphylococcus aureus [3]) | IC50 (Staphylococcus aureus [4]) | MIC (Staphylococcus aureus [4]) | IC50 (Klebsiella pneumoniae) | MIC (Klebsiella pneumoniae) | IC50 (Pseudomonas aeruginosa) | MIC (Pseudomonas aeruginosa) | IC50 (Acinetobacter baumannii [5]) | MIC (Acinetobacter baumannii [5]) | MIC (Candida albicans [6]) | MIC (Saccharomyces cerevisiae) | selectivity ratio [7] | selectivity ratio [8] | selectivity ratio [9] | selectivity ratio [10] | selectivity ratio [11] | further results
1 | CN(CC[C@H](N)CC(=O)N[C@H]1C=C[C@H](n2ccc(N)nc2=O)O[C@@H]1C(N)=O)C(=N)N.Cl.Cl.Cl | 9.4 µg/mL | 41.6 µg/mL | 64 µg/mL | 15.2 µg/mL | 32 µg/mL | 15.4 µg/mL | 32 µg/mL | 9.3 µg/mL | 16 µg/mL | 19.7 µg/mL | 64 µg/mL | 3 µg/mL | 8 µg/mL | 256 µg/mL | 64 µg/mL | 0.2 | 0.6 | 0.6 | 0.7 | 0.1 | selectivity ratio [12]: 1; selectivity ratio [13]: 0.5; selectivity ratio [14]: 3; PI (Staphylococcus aureus [15]): 8; PI (Escherichia coli): 8; PI (Acinetobacter baumannii [16]): 16; IC50 (Enterococcus faecalis [17]): 12.9 µg/mL; MIC (Enterococcus faecalis [17]): 32 µg/mL; IC50 (Enterococcus [18]): 69.6 µg/mL; MIC (Enterococcus [18]): 128 µg/mL
2 | CN(CC[C@H](N)CC(=O)N[C@H]1C=C[C@H](n2ccc(N)nc2=O)O[C@@H]1C(=O)OCCc1ccccc1)C(=N)N | 18.5 µg/mL (≈ 35.1 µM) | 27.3 µg/mL (≈ 51.8 µM) | 64 µg/mL (≈ 122 µM) | 18.1 µg/mL (≈ 34.4 µM) | 64 µg/mL (≈ 122 µM) | 16.1 µg/mL (≈ 30.6 µM) | 32 µg/mL (≈ 60.8 µM) | 57.1 µg/mL (≈ 108 µM) | > 128 µg/mL | 76.9 µg/mL (≈ 146 µM) | > 128 µg/mL | 113 µg/mL (≈ 215 µM) | > 128 µg/mL | > 128 µg/mL | 64 µg/mL (≈ 122 µM) | 0.7 | 1 | 1.2 | 2.7 | 1.4 | Activity (Candida albicans [19]): inactive; Activity (Enterococcus [20]): Active; Activity (Enterococcus faecalis [21]): Active; Activity (Staphylococcus aureus [22]): Active; Activity (Staphylococcus aureus [23]): Active; Activity (Staphylococcus aureus [24]): Active; selectivity ratio [12]: 0.3; selectivity ratio [13]: 0.2; selectivity ratio [14]: 0.2; IC50 (Enterococcus faecalis [17]): 6.9 µg/mL (≈ 13.1 µM); MIC (Enterococcus faecalis [17]): 8 µg/mL (≈ 15.2 µM); IC50 (Enterococcus [18]): 13.8 µg/mL (≈ 26.2 µM); MIC (Enterococcus [18]): 32 µg/mL (≈ 60.8 µM)
3 | CCCOC(=O)[C@H]1O[C@@H](n2ccc(N)nc2=O)C=C[C@@H]1NC(=O)C[C@@H](N)CCN(C)C(=N)N | 10.2 µg/mL (≈ 22 µM) | 20.6 µg/mL (≈ 44.3 µM) | 32 µg/mL (≈ 68.9 µM) | 14.5 µg/mL (≈ 31.2 µM) | 32 µg/mL (≈ 68.9 µM) | 15.8 µg/mL (≈ 34 µM) | 32 µg/mL (≈ 68.9 µM) | 60.1 µg/mL (≈ 129 µM) | 128 µg/mL (≈ 276 µM) | 61.6 µg/mL (≈ 133 µM) | > 128 µg/mL | 42.3 µg/mL (≈ 91.1 µM) | 128 µg/mL (≈ 276 µM) | > 256 µg/mL | 32 µg/mL (≈ 68.9 µM) | 0.5 | 0.7 | 0.6 | 1 | 0.4 | Activity (Candida albicans [19]): inactive; Activity (Enterococcus [20]): Active; Activity (Enterococcus faecalis [21]): Active; Activity (Staphylococcus aureus [22]): Active; Activity (Staphylococcus aureus [23]): Active; Activity (Staphylococcus aureus [24]): Active; selectivity ratio [12]: 0.2; selectivity ratio [13]: 0.2; selectivity ratio [14]: 0.2; IC50 (Enterococcus faecalis [17]): 10.5 µg/mL (≈ 22.6 µM); MIC (Enterococcus faecalis [17]): 16 µg/mL (≈ 34.4 µM); IC50 (Enterococcus [18]): 23.6 µg/mL (≈ 50.8 µM); MIC (Enterococcus [18]): 128 µg/mL (≈ 276 µM)
